{
  "source": "paper PMC10965878",
  "about": "(Infectious Diseases and Therapy, 2024)",
  "key": {"plasma protein [1]": {"system": "plasma protein", "assay": "Unbound fraction in plasma", "type": "in vivo", "conditions": "human, oral, 375 mg, protein binding rate (= [1 − unbound fraction] × 100), humans"}, "[2]": {"assay": "Safety assessment: treatment-emergent adverse events", "type": "in vivo, human", "conditions": "single oral 375 mg", "how_it_was_run": "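Open-label, nonrandomized, parallel-group Phase 1 study in adults with mild, moderate or severe renal impairment (severe excluded if hemodialysis-dependent) and normal renal function. Normal-function controls were matched to moderate-impairment participants by sex, age (± 5 years) and BMI (± 10%). Each received a single oral 375 mg dose as three 125-mg tablets. TEAEs were recorded for nature, frequency and severity, and coded by MedDRA v25.0 System Organ Class/Preferred Term in all treated participants.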"}, "[3]": {"conditions": "for AUC0–last GLS mean ratio / t1/2,z GLS mean ratio / Ae (cumulative amount excreted unchanged in urine) / CL/F / Feu (fraction of dose excreted unchanged into urine): single oral 375 mg; for Ae (cumulative amount excreted unchanged in urine) / CL/F / Feu (fraction of dose excreted unchanged into urine): geometric mean (CV%)"}, "[4]": {"system": "multidrug and toxin extrusion (MATE) 1", "conditions": "in vitro; cited from earlier work"}, "plasma protein [5]": {"system": "plasma protein", "conditions": "hamsters; cited from earlier work"}, "[6]": {"system": "organic cation transporter (OCT) 2", "conditions": "in vitro; cited from earlier work"}, "plasma protein [7]": {"system": "plasma protein", "conditions": "mice; cited from earlier work"}, "MATE-2K": {"system": "MATE-2K", "conditions": "in vitro; cited from earlier work"}, "[8]": {"conditions": "750 mg once followed by 250 mg once daily for 4 days (750/250 mg); cited from earlier work"}, "[9]": {"conditions": "mild impairment/normal function"}, "[10]": {"conditions": "moderate impairment/normal function"}, "[11]": {"conditions": "severe impairment/normal function"}},
  "note": "Where “and” joins values, the source holds several entries; their conditions need not be identical. Identical values can stand only once. Like-named read-outs stand apart in the source and are kept apart here.",
  "data": [
    {"compound": "Cn1cnc(Cn2c(=O)[nH]/c(=N\\c3cc4cn(C)nc4cc3Cl)n(Cc3cc(F)c(F)cc3F)c2=O)n1", "note": "[ensitrelvir]", "values": [
      {"measurement": "fraction unbound", "setting": "plasma protein [1]", "value": "0.983 to 0.988"},
      {"measurement": "Any treatment-related TEAE", "setting": "[2]; mild renal impairment (N = 8)", "value": "1 (12.5) n (%)"},
      {"measurement": "Any treatment-related TEAE", "setting": "[2]; moderate renal impairment (N = 8)", "value": "1 (12.5) n (%)"},
      {"measurement": "severity category of all TEAEs and treatment-related TEAEs", "setting": "[2]; all groups", "value": "mild or moderate"},
      {"measurement": "AUC0–last GLS mean ratio", "setting": "[3]; [9]", "value": 1.4303},
      {"measurement": "t1/2,z GLS mean ratio", "setting": "[3]; [9]", "value": "1.19 and 1.1855"},
      {"measurement": "Ae (cumulative amount excreted unchanged in urine)", "setting": "[3]; mild renal impairment", "value": "45.7 (44.7) mg"},
      {"measurement": "CL/F", "setting": "[3]; mild renal impairment", "value": "0.262 (20.8) L/h"},
      {"measurement": "Feu (fraction of dose excreted unchanged into urine)", "setting": "[3]; mild renal impairment", "value": "12.2 (44.7) %"},
      {"measurement": "AUC0–last GLS mean ratio", "setting": "[3]; [10]", "value": 1.4780},
      {"measurement": "t1/2,z GLS mean ratio", "setting": "[3]; [10]", "value": "1.24 and 1.2434"},
      {"measurement": "Ae (cumulative amount excreted unchanged in urine)", "setting": "[3]; moderate renal impairment", "value": "58.6 (20.6) mg"},
      {"measurement": "CL/F", "setting": "[3]; moderate renal impairment", "value": "0.253 (26.0) L/h"},
      {"measurement": "Feu (fraction of dose excreted unchanged into urine)", "setting": "[3]; moderate renal impairment", "value": "15.6 (20.6) %"},
      {"measurement": "Ae (cumulative amount excreted unchanged in urine)", "setting": "[3]; normal renal function", "value": "54.8 (29.5) mg"},
      {"measurement": "CL/F", "setting": "[3]; normal renal function", "value": "0.376 (26.0) L/h"},
      {"measurement": "Feu (fraction of dose excreted unchanged into urine)", "setting": "[3]; normal renal function", "value": "14.6 (29.5) %"},
      {"measurement": "increased AUC level with renal impairment", "setting": "[3]; renal impairment vs normal renal function", "value": "< 2", "unit": "fold"},
      {"measurement": "AUC0–last GLS mean ratio", "setting": "[3]; [11]", "value": 1.5475},
      {"measurement": "t1/2,z GLS mean ratio", "setting": "[3]; [11]", "value": "1.61 and 1.6072"},
      {"measurement": "Ae (cumulative amount excreted unchanged in urine)", "setting": "[3]; severe renal impairment", "value": "49.2 (26.5) mg"},
      {"measurement": "CL/F", "setting": "[3]; severe renal impairment", "value": "0.235 (26.1) L/h"},
      {"measurement": "Feu (fraction of dose excreted unchanged into urine)", "setting": "[3]; severe renal impairment", "value": "13.1 (26.5) %"},
      {"measurement": "substrate for MATE1", "setting": "[4]", "value": "not a substrate"},
      {"measurement": "protein binding rate", "setting": "plasma protein [5]", "value": 98.3, "unit": "%"},
      {"measurement": "substrate for OCT2", "setting": "[6]", "value": "not a substrate"},
      {"measurement": "protein binding rate", "setting": "plasma protein [7]", "value": 97.6, "unit": "%"},
      {"measurement": "substrate for MATE-2K", "setting": "MATE-2K", "value": "not a substrate"},
      {"measurement": "tolerability", "setting": "[8]", "value": "demonstrated tolerability"}
    ]}
  ]
}
